# ChEMBL document CHEMBL3758150, “Discovery and SAR of N-(1-((substituted piperidin-4-yl)methyl)-3-methoxypiperidin-4-yl)-2-methoxybenzamide derivatives: 5-Hydroxytryptamine receptor 4 agonist as a potent prokinetic agent” (Eur J Med Chem, 2016)
# Tests used:
# [1] = Solubility of the compound in distilled water; assay type: physicochemical
# [2] = target: T1, 5-hydroxytryptamine receptor 4 (Homo sapiens, UniProt Q13639); assay: Displacement of [3H]-GR113808 from human 5-HT4 receptor expressed in African green monkey COS7 cell membranes after 30 mins by liquid scintillation counting analysis; parameters: species or system COS-7
# How it was run: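 Membranes from Cos-7 cells expressing human 5-HT4: cells washed in PBS, pelleted, then resuspended in ice-cold 50 mM HEPES pH 7.4 and spun at 40,000 g for 30 min at 4 °C. Nonspecific binding was set with 10 μM 5-HT. IC50 came from linear regression of the displacement curve.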
# Rattus norvegicus [3] = assay: Induction of gastric emptying rate in Sprague-Dawley rat at 5 mg/kg, iv administered prior to feeding measured after 30 mins; assay type: functional, Stomach
# [4] = target: Voltage-gated inwardly rectifying potassium channel KCNH2 (Homo sapiens, UniProt Q12809); assay: Inhibition of human ERG channel by fluorescence polarization assay
# [5] = target: Cholecystokinin receptor type A (Homo sapiens) (UniProt P32238); conditions: 1 to 2 uM
# [6] = target: Beta-1 adrenergic receptor (Homo sapiens) (UniProt P08588); conditions: 1 to 2 uM
# [7] = target: Adrenergic receptor alpha-2 (Homo sapiens) (UniProt P08913+P18825+P18089); conditions: 1 to 2 uM
# [8] = target: Muscarinic acetylcholine receptor M2 (Homo sapiens) (UniProt P08172); conditions: 1 to 2 uM
# [9] = target: T1, 5-hydroxytryptamine receptor 4; conditions: 1 to 2 uM
# [10] = target: 5-hydroxytryptamine receptor 1A (Homo sapiens) (UniProt P08908); conditions: 1 to 2 uM
# [11] = target: Somatostatin receptor type 2 (Homo sapiens) (UniProt P30874); conditions: 1 to 2 uM
# [12] = target: Kappa-type opioid receptor (Homo sapiens) (UniProt P41145); conditions: 1 to 2 uM
# [13] = target: 5-hydroxytryptamine receptor 2B (Homo sapiens) (UniProt P41595); conditions: 1 to 2 uM
# [14] = target: 5-hydroxytryptamine receptor 2A (Homo sapiens) (UniProt P28223); conditions: 1 to 2 uM
# [15] = target: Motilin receptor (Homo sapiens) (UniProt O43193); conditions: 1 to 2 uM
# [16] = target: 5-hydroxytryptamine receptor 1B (Homo sapiens) (UniProt P28222); conditions: 1 to 2 uM
# [17] = target: Muscarinic acetylcholine receptor M3 (Homo sapiens) (UniProt P20309); conditions: 1 to 2 uM
# [18] = target: D(2) dopamine receptor (Homo sapiens) (UniProt P14416); conditions: 1 to 2 uM
# [19] = target: Substance-K receptor (Homo sapiens) (UniProt P21452); conditions: 1 to 2 uM
# [20] = target: D(3) dopamine receptor (Homo sapiens) (UniProt P35462); conditions: 1 to 2 uM
# [21] = target: Adrenergic receptor alpha-1 (Homo sapiens) (UniProt P35348+P25100+P35368); conditions: 1 to 2 uM
# [22] = target: 5-hydroxytryptamine receptor 3A (Homo sapiens) (UniProt P46098); conditions: 1 to 2 uM
# [23] = target: Substance-P receptor (Homo sapiens) (UniProt P25103); conditions: 1 to 2 uM
# [24] = target: Mu-type opioid receptor (Homo sapiens) (UniProt P35372); conditions: 1 to 2 uM
# [25] = target: D(2) dopamine receptor (Homo sapiens) (UniProt P14416); conditions: 1 to 2 uM; remark: listed apart in the source
# [26] = target: 5-hydroxytryptamine receptor 4 (Rattus norvegicus, UniProt Q62758); assay: Agonist activity at 5-HT4 receptor in rat esophageal thoracic muscularis mucosae assessed as carbachol-induced contraction
# How it was run: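 The distal 1.2 cm of rat esophagus was equilibrated 60 min in Krebs–Henseleit, washed every 15 min, with isometric force recording. Tissue was precontracted with 3 μM carbachol, then given a cumulative relaxation curve to 5-HT. After a wash and 60 min recovery it was recontracted and a test-compound curve run. Potency is relative to 5-HT in the same preparation.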
# [27] = Tmax in rat at 5 mg/kg, po; assay type: ADME, organism-based; conditions: in vivo
# Rattus norvegicus [28] = assay: Induction of gastric emptying rate in Sprague-Dawley rat at 5 mg/kg, iv administered prior to feeding along with cisplatin injection measured after 40 mins; assay type: functional, Stomach
# How it was run: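 Male Sprague-Dawley rats (220–250 g) were fasted 18 h with water available. A 2 mL semisolid meal was given 30 min after drug, together with cisplatin 5 mg/kg i.v. Gastric emptying was determined 40 min later from stomach weights versus 0-time controls: [1 − test/control] × 100.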
# [29] = Cmax in rat at 5 mg/kg, po; assay type: ADME, organism-based; parameters: dose 5 mg/kg, route oral; conditions: in vivo
# Rattus norvegicus [30] = assay: AUCinfinity in rat at 5 mg/kg, po; assay type: ADME, organism-based; parameters: dose 5 mg/kg, time infinity, route oral; conditions: in vivo
# [31] = Half life in rat at 5 mg/kg, po; assay type: ADME, organism-based; conditions: in vivo
# 5-hydroxytryptamine receptor 4 (Rattus norvegicus, UniProt Q62758), sequence (Q62758 whole entry): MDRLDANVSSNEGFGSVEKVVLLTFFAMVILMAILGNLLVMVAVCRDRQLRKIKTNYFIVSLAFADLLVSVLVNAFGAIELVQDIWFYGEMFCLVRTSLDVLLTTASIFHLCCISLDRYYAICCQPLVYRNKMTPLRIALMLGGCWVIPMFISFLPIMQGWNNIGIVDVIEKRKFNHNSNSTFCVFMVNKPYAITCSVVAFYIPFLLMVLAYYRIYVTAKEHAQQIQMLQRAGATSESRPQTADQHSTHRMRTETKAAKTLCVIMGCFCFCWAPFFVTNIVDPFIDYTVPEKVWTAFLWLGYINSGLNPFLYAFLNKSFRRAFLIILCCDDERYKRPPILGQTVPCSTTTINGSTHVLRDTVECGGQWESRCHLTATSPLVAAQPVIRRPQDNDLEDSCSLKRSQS
# T1 sequence (Q13639 whole entry): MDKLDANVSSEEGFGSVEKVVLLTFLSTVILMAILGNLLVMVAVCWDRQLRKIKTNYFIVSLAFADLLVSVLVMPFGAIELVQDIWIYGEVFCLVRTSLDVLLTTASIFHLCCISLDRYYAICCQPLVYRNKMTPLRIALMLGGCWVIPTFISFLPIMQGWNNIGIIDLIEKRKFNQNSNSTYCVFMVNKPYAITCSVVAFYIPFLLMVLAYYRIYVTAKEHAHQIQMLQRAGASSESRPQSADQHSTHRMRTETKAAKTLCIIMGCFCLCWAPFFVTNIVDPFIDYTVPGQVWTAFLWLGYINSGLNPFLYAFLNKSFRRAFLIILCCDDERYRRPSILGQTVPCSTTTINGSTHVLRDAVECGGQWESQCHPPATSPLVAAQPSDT
# Voltage-gated inwardly rectifying potassium channel KCNH2, sequence (Q12809 whole entry): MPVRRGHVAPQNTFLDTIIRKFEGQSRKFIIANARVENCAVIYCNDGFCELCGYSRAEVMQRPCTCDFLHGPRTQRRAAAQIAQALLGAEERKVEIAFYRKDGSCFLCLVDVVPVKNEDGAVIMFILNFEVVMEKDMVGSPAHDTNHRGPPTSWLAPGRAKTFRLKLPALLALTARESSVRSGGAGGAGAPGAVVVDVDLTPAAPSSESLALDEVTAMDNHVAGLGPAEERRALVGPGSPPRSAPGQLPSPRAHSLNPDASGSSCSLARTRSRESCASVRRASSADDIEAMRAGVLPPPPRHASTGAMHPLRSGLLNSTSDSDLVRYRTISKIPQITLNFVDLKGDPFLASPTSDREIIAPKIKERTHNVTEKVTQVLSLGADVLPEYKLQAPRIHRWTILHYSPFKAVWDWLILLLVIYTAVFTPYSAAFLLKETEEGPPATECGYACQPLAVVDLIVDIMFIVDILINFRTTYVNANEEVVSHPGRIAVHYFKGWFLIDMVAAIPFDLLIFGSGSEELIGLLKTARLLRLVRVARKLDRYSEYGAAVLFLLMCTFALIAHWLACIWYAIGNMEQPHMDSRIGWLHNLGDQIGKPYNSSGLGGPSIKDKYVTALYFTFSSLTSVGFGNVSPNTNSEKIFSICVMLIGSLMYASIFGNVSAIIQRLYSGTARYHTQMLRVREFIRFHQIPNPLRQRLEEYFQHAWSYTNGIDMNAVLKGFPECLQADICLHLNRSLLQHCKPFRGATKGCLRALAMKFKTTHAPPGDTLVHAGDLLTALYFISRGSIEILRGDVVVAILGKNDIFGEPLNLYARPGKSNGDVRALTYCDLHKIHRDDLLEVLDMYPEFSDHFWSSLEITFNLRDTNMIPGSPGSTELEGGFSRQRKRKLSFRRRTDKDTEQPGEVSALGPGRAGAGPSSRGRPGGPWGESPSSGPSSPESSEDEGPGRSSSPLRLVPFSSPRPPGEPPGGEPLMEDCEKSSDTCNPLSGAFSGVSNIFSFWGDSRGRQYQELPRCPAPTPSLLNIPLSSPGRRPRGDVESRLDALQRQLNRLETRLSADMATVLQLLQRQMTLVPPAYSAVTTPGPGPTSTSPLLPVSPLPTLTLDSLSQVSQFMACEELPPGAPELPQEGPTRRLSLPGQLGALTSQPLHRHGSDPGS
# D(2) dopamine receptor (Homo sapiens), sequence (P14416 whole entry): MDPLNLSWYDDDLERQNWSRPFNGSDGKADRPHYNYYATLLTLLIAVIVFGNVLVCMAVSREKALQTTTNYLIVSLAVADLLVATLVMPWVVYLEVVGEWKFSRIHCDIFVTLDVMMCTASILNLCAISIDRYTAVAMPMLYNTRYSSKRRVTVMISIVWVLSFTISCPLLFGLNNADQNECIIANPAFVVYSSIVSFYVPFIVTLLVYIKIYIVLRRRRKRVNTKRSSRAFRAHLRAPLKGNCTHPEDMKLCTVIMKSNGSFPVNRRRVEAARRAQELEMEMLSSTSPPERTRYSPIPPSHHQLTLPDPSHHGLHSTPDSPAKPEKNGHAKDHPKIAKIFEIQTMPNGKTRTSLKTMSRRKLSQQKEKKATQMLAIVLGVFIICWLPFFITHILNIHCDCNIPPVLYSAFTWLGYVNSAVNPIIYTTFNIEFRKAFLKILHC
# Substance-P receptor (Homo sapiens), sequence (P25103 whole entry): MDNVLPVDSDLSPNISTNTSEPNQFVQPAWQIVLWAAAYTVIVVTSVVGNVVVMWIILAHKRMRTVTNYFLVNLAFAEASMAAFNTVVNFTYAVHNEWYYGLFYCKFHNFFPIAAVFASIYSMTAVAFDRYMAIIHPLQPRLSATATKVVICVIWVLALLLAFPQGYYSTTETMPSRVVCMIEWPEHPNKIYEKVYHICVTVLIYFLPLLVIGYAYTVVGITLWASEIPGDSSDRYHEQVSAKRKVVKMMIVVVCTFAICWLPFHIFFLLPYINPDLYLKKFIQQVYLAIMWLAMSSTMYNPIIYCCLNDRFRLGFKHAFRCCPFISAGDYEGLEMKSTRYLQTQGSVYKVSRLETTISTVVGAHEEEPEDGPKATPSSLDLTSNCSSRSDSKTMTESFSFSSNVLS
# 5-hydroxytryptamine receptor 3A (Homo sapiens), sequence (P46098 whole entry): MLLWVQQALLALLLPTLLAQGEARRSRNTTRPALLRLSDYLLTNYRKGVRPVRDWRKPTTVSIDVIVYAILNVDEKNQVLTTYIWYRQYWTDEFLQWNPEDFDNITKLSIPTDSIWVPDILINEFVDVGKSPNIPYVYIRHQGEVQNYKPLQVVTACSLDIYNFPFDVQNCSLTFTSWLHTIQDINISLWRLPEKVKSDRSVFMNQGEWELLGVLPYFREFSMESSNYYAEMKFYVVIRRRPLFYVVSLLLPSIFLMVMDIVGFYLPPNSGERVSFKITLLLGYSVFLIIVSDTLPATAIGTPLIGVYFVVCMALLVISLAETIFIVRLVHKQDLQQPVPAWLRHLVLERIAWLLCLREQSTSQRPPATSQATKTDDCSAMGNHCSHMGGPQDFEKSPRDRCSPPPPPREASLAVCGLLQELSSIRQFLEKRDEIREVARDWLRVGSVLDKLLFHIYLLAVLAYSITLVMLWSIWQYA
# Beta-1 adrenergic receptor (Homo sapiens), sequence (P08588 whole entry, looked up): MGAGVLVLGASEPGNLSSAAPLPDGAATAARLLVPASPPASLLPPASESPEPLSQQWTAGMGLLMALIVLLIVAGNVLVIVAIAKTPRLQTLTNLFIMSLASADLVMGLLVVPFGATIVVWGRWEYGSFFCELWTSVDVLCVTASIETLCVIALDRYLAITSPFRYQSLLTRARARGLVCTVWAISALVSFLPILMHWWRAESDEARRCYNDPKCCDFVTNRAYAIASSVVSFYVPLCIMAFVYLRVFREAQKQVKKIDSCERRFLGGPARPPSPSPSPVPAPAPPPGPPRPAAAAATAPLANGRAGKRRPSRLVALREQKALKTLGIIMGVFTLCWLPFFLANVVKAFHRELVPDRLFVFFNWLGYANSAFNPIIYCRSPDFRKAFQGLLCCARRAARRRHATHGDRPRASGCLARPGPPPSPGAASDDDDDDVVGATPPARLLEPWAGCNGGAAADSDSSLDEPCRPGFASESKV
# Cholecystokinin receptor type A (Homo sapiens), sequence (P32238 whole entry): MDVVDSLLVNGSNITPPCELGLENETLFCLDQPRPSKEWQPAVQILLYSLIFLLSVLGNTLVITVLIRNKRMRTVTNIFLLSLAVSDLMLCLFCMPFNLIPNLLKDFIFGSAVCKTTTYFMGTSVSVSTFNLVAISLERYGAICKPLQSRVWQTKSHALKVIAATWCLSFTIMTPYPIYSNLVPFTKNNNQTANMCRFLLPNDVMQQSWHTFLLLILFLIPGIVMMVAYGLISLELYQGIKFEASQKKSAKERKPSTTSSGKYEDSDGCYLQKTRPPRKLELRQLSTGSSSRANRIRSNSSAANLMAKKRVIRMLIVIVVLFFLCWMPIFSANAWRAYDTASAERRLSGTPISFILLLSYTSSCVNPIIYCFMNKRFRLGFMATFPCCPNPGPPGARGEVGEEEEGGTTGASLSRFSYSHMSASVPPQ
# 5-hydroxytryptamine receptor 2A (Homo sapiens), sequence (P28223 whole entry): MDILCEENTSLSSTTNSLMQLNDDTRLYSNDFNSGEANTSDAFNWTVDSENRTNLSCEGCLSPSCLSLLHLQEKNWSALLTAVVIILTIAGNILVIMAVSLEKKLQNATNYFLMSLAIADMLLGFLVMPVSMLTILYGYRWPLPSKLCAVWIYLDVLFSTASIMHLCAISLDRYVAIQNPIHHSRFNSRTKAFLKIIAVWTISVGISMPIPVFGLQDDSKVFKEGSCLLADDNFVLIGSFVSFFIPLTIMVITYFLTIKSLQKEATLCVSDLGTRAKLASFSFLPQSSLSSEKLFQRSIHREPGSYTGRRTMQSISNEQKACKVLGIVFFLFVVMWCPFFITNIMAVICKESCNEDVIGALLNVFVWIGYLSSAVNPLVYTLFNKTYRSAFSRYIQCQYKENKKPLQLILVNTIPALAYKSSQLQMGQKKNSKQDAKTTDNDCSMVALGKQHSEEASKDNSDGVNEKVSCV
smiles,measurement,setting,value
COc1cc(N)c(Cl)cc1C(=O)N[C@H]1CCN(CC2CCN(C(=O)C(C)C)CC2)C[C@H]1OC.CS(=O)(=O)O,solubility,[1],> 10 mg/mL
COc1cc(N)c(Cl)cc1C(=O)N[C@@H]1CCN(CC2CCN(C(=O)C(C)C)CC2)C[C@@H]1OC,IC50,[2],0.068 µM
same,Activity,Rattus norvegicus [3],61.7%
COc1cc(N)c(Cl)cc1C(=O)N[C@H]1CCN(CC2CCN(C(=O)C(C)C)CC2)C[C@H]1OC.O=C(O)C(O)C(O)C(=O)O,solubility,[1],> 30 mg/mL
CCOC(=O)N1CCC(CN2CC[C@H](NC(=O)c3cc(Cl)c(N)cc3OC)[C@H](OC)C2)CC1,IC50,[2],0.377 µM
same,Activity,Rattus norvegicus [3],55.9%
COc1cc(N)c(Cl)cc1C(=O)N[C@H]1CCN(CCCn2ncnn2)C[C@H]1OC,IC50,[2],1.12 µM
same,IC50,[4],> 10 µM
Br.COc1cc(N)c(Cl)cc1C(=O)N[C@H]1CCN(CC2CCN(C(=O)C(C)C)CC2)C[C@H]1OC,solubility,[1],< 5 mg/mL
COc1cc(N)c(Cl)cc1C(=O)N[C@H]1CCN(CC2CCN(C(=O)C(C)C)CC2)C[C@H]1OC.O=C(O)/C=C\C(=O)O,solubility,[1],> 10 mg/mL
COc1cc(N)c(Cl)cc1C(=O)N[C@H]1CCN(CC2CCN(C(=O)C(C)C)CC2)C[C@H]1OC.O=C(O)CC(O)(CC(=O)O)C(=O)O,solubility,[1],> 30 mg/mL
COc1cc(N)c(Cl)cc1C(=O)N[C@H]1CCN(CC2CCN(C(=O)C(C)C)CC2)C[C@H]1OC.Cl,solubility,[1],> 15 mg/mL
COc1cc(N)c(Cl)cc1C(=O)N[C@H]1CCN(CC2CCN(C(=O)C(C)C)CC2)C[C@H]1OC,IC50,[2],> 10 µM
same,Activity,Rattus norvegicus [3],56.5%
COc1cc(N)c(Cl)cc1C(=O)N[C@H]1CCN(CC2CCN(C(=O)C(C)C)CC2)C[C@H]1OC (racemic),inhibition,[5],50%
same,inhibition,[6],50%
same,inhibition,[7],50%
same,inhibition,[8],50%
same,inhibition,[9],50%
same,inhibition,[10],50%
same,inhibition,[11],50%
same,inhibition,[12],50%
same,inhibition,[13],50%
same,inhibition,[14],50%
same,inhibition,[15],50%
same,inhibition,[16],50%
same,inhibition,[17],50%
same,inhibition,[18],50%
same,inhibition,[19],50%
same,inhibition,[20],50%
same,inhibition,[21],50%
same,inhibition,[22],50%
same,inhibition,[23],50%
same,inhibition,[24],50%
same,inhibition,[25],50%
COc1cc(N)c(Cl)cc1C(=O)N[C@H]1CCN(CCCn2ccnc2)C[C@H]1OC (relative stereo),EC50,[26],0.251 µM
same,IC50,[2],1.16 µM
CCC(=S)N1CCC(CN2CC[C@H](NC(=O)c3cc(Cl)c(N)cc3OC)[C@H](OC)C2)CC1 (relative stereo),IC50,[2],0.593 µM
same,Activity,Rattus norvegicus [3],61%
COc1cc(N)c(Cl)cc1C(=O)N[C@H]1CCN(CCC(=O)N2CCOCC2)C[C@H]1OC (relative stereo),IC50,[2],0.954 µM
COc1cc(N)c(Cl)cc1C(=O)N[C@H]1CCN(CC2CCN(C(=O)CC(C)C)CC2)C[C@H]1OC (relative stereo),Activity,Rattus norvegicus [3],54.3%
COc1cc(N)c(Cl)cc1C(=O)N[C@H]1CCN(CCC(=O)N2CCCC2)C[C@H]1OC (relative stereo),IC50,[2],0.92 µM
CCCOC(=O)N1CCC(CN2CC[C@H](NC(=O)c3cc(Cl)c(N)cc3OC)[C@H](OC)C2)CC1 (relative stereo),IC50,[2],0.134 µM
same,Activity,Rattus norvegicus [3],57.7%
COc1cc(N)c(Cl)cc1C(=O)N[C@H]1CCN(CC2CCN(C(=S)C(C)C)CC2)C[C@H]1OC (relative stereo),IC50,[2],0.155 µM
same,Activity,Rattus norvegicus [3],67.3%
COc1cc(N)c(Cl)cc1C(=O)N[C@H]1CCN(CCn2cccc2)C[C@H]1OC (relative stereo),IC50,[2],5.76 µM
COc1cc(N)c(Cl)cc1C(=O)N[C@H]1CCN(CCCn2cccc2)C[C@H]1OC (relative stereo),EC50,[26],0.676 µM
same,IC50,[2],0.648 µM
COc1cc(N)c(Cl)cc1C(=O)N[C@H]1CCN(CCC(=O)N2CCCCC2)C[C@H]1OC (relative stereo),EC50,[26],1.05 µM
same,IC50,[2],0.56 µM
COc1cc(N)c(Cl)cc1C(=O)N[C@H]1CCN(CC2CCN(C(=O)NC(C)C)CC2)C[C@H]1OC (relative stereo),IC50,[2],0.073 µM
same,Activity,Rattus norvegicus [3],59.9%
CCC(=O)N1CCC(CN2CC[C@H](NC(=O)c3cc(Cl)c(N)cc3OC)[C@H](OC)C2)CC1 (relative stereo),EC50,[26],0.38 µM
same,IC50,[2],0.329 µM
same,Activity,Rattus norvegicus [3],57.8%
CCC(=O)N1CCCC(CN2CC[C@H](NC(=O)c3cc(Cl)c(N)cc3OC)[C@H](OC)C2)C1 (relative stereo),EC50,[26],1.55 µM
same,IC50,[2],0.493 µM
COc1cc(N)c(Cl)cc1C(=O)N[C@H]1CCN(CC2CCN(C(C)=O)CC2)C[C@H]1OC (relative stereo),IC50,[2],0.592 µM
same,Activity,Rattus norvegicus [3],39.5%
CCCC(=O)N1CCC(CN2CC[C@H](NC(=O)c3cc(Cl)c(N)cc3OC)[C@H](OC)C2)CC1 (relative stereo),IC50,[2],0.178 µM
same,Activity,Rattus norvegicus [3],48.6%
COc1cc(N)c(Cl)cc1C(=O)N[C@H]1CCN(CCCn2cncn2)C[C@H]1OC (relative stereo),EC50,[26],0.708 µM
same,IC50,[2],1.27 µM
same,IC50,[4],7.71 µM
COc1cc(N)c(Cl)cc1C(=O)N[C@H]1CCN(CC2CCN(C(=O)N(C)C)CC2)C[C@H]1OC (relative stereo),IC50,[2],0.052 µM
same,Activity,Rattus norvegicus [3],46%
CCC(=O)N1CCC(CCN2CC[C@H](NC(=O)c3cc(Cl)c(N)cc3OC)[C@H](OC)C2)CC1 (relative stereo),IC50,[2],0.805 µM
COc1cc(N)c(Cl)cc1C(=O)N[C@H]1CCN(CCC(=O)N2CCC(Cc3ccccc3)CC2)C[C@H]1OC (relative stereo),EC50,[26],6.03 µM
same,IC50,[2],0.066 µM
COc1cc(N)c(Cl)cc1C(=O)N[C@H]1CCN(CC2CCN(C(=O)C(C)(C)C)CC2)C[C@H]1OC (relative stereo),Tmax,[27],15 min
same,Activity,Rattus norvegicus [28],56.6%
same,EC50,[26],0.1 µM
same,IC50,[2],0.118 µM
same,Cmax,[29],345 ng/mL
same,AUC,Rattus norvegicus [30],263 ng·h/mL
same,Activity,Rattus norvegicus [3],56.4%
same,half-life,[31],46.2 min
COC(=O)N1CCC(CN2CC[C@H](NC(=O)c3cc(Cl)c(N)cc3OC)[C@H](OC)C2)CC1 (relative stereo),IC50,[2],0.19 µM
same,Activity,Rattus norvegicus [3],56.2%
COc1cc(N)c(Cl)cc1C(=O)N[C@H]1CCN(CCCOc2ccc(F)cc2)C[C@H]1OC (relative stereo) [REL-CISAPRIDE],Tmax,[27],15 min
same,Activity,Rattus norvegicus [28],57.2%
same,Cmax,[29],104 ng/mL
same,AUC,Rattus norvegicus [30],142 ng·h/mL
same,Activity,Rattus norvegicus [3],57.1%
same,half-life,[31],88.8 min
